Source: ChEMBL document CHEMBL1134611, “Agonist activity at the kinin B1 receptor: structural requirements of the central tetrapeptide” (J Med Chem, 2001)
Activity calls are given as the source filed them. No cut-off for these calls is given here. Numbered stars: 1 amine (or outer) side, 2 acyl side, 3 side chain; on linkers, the order of the positions; unused ones are H or OH. Square brackets hold non-standard residues; d marks the D form. Peptide text beside a SMILES is read from it. X2 = O=C(C1(N[*:1])CCCCCCCCCCC1)[*:2]; X1 = O=C(C1(N[*:1])CCCCCCCC1)[*:2]; 12Ado = NCCCCCCCCCCCC(=O)O; Ac8c = NC1(C(=O)O)CCCCCCC1; Ac7c = NC1(C(=O)O)CCCCCC1; Ac6c = NC1(C(=O)O)CCCCC1

Legend:
[1] = target: T1, B1 bradykinin receptor (Rattus norvegicus) (UniProt P97583); test: Agonistic activity against Bradykinin receptor B1 of rat ileum longitudinal smooth muscle; format: functional, tissue-based
T1 sequence (whole entry): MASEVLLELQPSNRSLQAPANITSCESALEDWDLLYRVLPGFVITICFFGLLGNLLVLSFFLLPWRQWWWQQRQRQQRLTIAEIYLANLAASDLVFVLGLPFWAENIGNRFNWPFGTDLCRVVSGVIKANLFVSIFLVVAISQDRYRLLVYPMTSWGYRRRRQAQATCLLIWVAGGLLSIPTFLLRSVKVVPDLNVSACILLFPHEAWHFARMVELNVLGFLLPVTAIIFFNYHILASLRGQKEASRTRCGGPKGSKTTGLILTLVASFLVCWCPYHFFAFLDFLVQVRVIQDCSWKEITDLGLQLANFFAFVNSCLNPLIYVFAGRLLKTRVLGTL
In short: (§1)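 Rat ileum longitudinal muscle-myenteric plexus strips in oxygenated (95% O2, 5% CO2) Krebs' solution with indomethacin and guanethidine (3 µM each), chlorpheniramine and atropine (1 µM each). Cumulative concentration-response curves of contraction, run with thiorphan, bestatin and captopril (1 µM each). pD2 = -log molar agonist concentration giving 50% of maximal effect; mean ± SEM, 4-10 experiments.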

[2] = target: T1, B1 bradykinin receptor (Rattus norvegicus); test: Agonistic activity against Bradykinin receptor B1 of rat ileum longitudinal smooth muscle; Inactive; format: functional, tissue-based; in short: as §1

Row | Molecule | pD2 [1] | IA [2]
1 | NCCCC[C@H](N)C(=O)N[C@@H](CCCN=C(N)N)C(=O)NCC(=O)NC1(C(=O)NCC(=O)N[C@@H](CO)C(=O)N2CCC[C@H]2C(=O)N[C@@H](Cc2ccccc2)C(=O)O)CCCCCCCC1 (H-KRG[X1]GSPF-OH) | 5.4 | –
2 | H-KRGGGSPF-OH | – | inactive
3 | NCCCC[C@H](N)C(=O)N[C@@H](CCCN=C(N)N)C(=O)NCC(=O)NC1(C(=O)NCC(=O)N[C@@H](CO)C(=O)N2CCC[C@H]2C(=O)N[C@@H](Cc2ccccc2)C(=O)O)CCCCCC1 (H-KRG[Ac7c]GSPF-OH) | 5.4 | –
4 | NCCCC[C@H](N)C(=O)N[C@@H](CCCN=C(N)N)C(=O)NCC(=O)NC1(C(=O)NCC(=O)N[C@@H](CO)C(=O)N2CCC[C@H]2C(=O)N[C@@H](Cc2ccccc2)C(=O)O)CCCCC1 (H-KRG[Ac6c]GSPF-OH) | 5.1 | –
5 | NCCCC[C@H](N)C(=O)N[C@@H](CCCN=C(N)N)C(=O)NC1(C(=O)N[C@@H](CO)C(=O)N2CCC[C@H]2C(=O)N[C@@H](Cc2ccccc2)C(=O)O)CCCCCC1 (H-KR[Ac7c]SPF-OH) | – | inactive
6 | NCCCC[C@H](N)C(=O)N[C@@H](CCCN=C(N)N)C(=O)NCC(=O)NC1(C(=O)NCC(=O)N[C@@H](CO)C(=O)N2CCC[C@H]2C(=O)N[C@@H](Cc2ccccc2)C(=O)O)CCCCCCC1 (H-KRG[Ac8c]GSPF-OH) | 5.7 | –
7 | NCCCC[C@H](N)C(=O)N[C@@H](CCCN=C(N)N)C(=O)NCC(=O)NC1(C(=O)NCC(=O)N[C@@H](CO)C(=O)N2CCC[C@H]2C(=O)N[C@@H](Cc2ccccc2)C(=O)O)CCCCCCCCCCC1 (H-KRG[X2]GSPF-OH) | 5.5 | –
8 | NCCCC[C@H](N)C(=O)N[C@@H](CCCN=C(N)N)C(=O)NCCCCCCCCCCCC(=O)N[C@@H](CO)C(=O)N1CCC[C@H]1C(=O)N[C@@H](Cc1ccccc1)C(=O)O (H-KR[12Ado]SPF-OH) | 6 | –
